From publication PMC11406440 (Food and chemical toxicology : an international journal …, 2024)

Assays:
spleen cells = assay: Spleen immune phenotyping by flow cytometry; format: in vivo, B6C3F1 mice; details: 28 days; for Spleen CD86 B-cells / Spleen CD86 DCs / Spleen Cellularity / Spleen Dendritic Cells frequency / Spleen Dendritic Cells number / Spleen MHCII B-cells / Spleen MHCII DCs / Spleen NK frequency / Spleen NK number / Spleen Neutrophils frequency / Spleen Neutrophils number / Spleen B-cells frequency / Spleen B-cells number / Spleen CD4+ frequency / Spleen CD4+ number / Spleen CD8+ frequency / Spleen CD8+ number / Spleen CD11b + Ly6C+ frequency / Spleen CD11b + Ly6C+ number / Spleen CD11b + Ly6C- frequency / Spleen CD11b + Ly6C- number / Spleen CD11b+ frequency / Spleen CD11b+ number: mean ± SE
How it was run: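 Female B6C3F1 mice (5/group) received 25 μl/ear of acetone vehicle or 1.25, 2.5 or 5% w/v test compound on the dorsal surface of each ear, once daily for 28 days. They were euthanized about 24 h later. Single-cell suspensions were made from both auricular dLNs, half a spleen or one ear pinna. Cells were Fc-blocked (anti-CD16/32), stained with surface antibody cocktails and acquired on an LSR II, with FMO gating controls.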

IgM response to SRBC = assay: Spleen IgM response to SRBC; format: in vivo, B6C3F1 mice; details: 10 days
How it was run: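 B6C3F1 mice, 5/group, dosed topically on dorsal surface of each ear (25 μl/ear) with acetone vehicle or test compound at 0.625, 1.25, 2.5% w/v once daily for 10 consecutive days. SRBC 7.5 × 10^7 i.v. given 4 days before CO2 euthanasia. Spleen cells plated at 1:30 and 1:120 in agar/DEAE-dextran with SRBC and guinea pig complement, 3 h at 37 °C. Plaques counted per 10^6 cells and per spleen. Mean ± SE.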

[1] = female rats, 14-days of 10 mg/kg/day oral exposure; ref Butenhoff et al., 2009; cited from earlier work

SMILES: O=S(=O)(O)C(F)(F)C(F)(F)C(F)(F)C(F)(F)C(F)(F)C(F)(F)F [PFHxS, Perfluorohexane sulfonic acid]
- Spleen CD86 B-cells (spleen cells; 1.25% PFHxS): 341.20 ± 16.00 MFI
- Spleen CD86 DCs (spleen cells; 1.25% PFHxS): 1733.80 ± 46.13 MFI
- Spleen Cellularity (spleen cells; 1.25% PFHxS): 7.91 ± 1.16 x 10^7
- Spleen Dendritic Cells frequency (spleen cells; 1.25% PFHxS): 3.33 ± 0.32%
- Spleen Dendritic Cells number (spleen cells; 1.25% PFHxS): 2.70 ± 0.48 x 10^6
- Spleen MHCII B-cells (spleen cells; 1.25% PFHxS): 1334.60 ± 89.70 MFI
- Spleen MHCII DCs (spleen cells; 1.25% PFHxS): 4141.40 ± 112.06 MFI
- Spleen NK frequency (spleen cells; 1.25% PFHxS): 2.52 ± 0.17%
- Spleen NK number (spleen cells; 1.25% PFHxS): 20.00 ± 3.26 x 10^5
- Spleen Neutrophils frequency (spleen cells; 1.25% PFHxS): 1.76 ± 0.14%
- Spleen Neutrophils number (spleen cells; 1.25% PFHxS): 14.00 ± 2.38 x 10^5
- Spleen eosinophils frequency and number (spleen cells; 1.25%, 2.5%, 5% PFHxS): decrease
- Spleen B-cells frequency (spleen cells; 2.5% PFHxS): 32.48 ± 0.37%
- Spleen B-cells number (spleen cells; 2.5% PFHxS): 1.62 ± 0.19 x 10^7
- Spleen CD4+ frequency (spleen cells; 2.5% PFHxS): 26.26 ± 0.79 %
- Spleen CD4+ number (spleen cells; 2.5% PFHxS): 1.30 ± 0.13 x 10^7
- Spleen CD8+ frequency (spleen cells; 2.5% PFHxS): 16.74 ± 0.56 %
- Spleen CD8+ number (spleen cells; 2.5% PFHxS): 8.25 ± 0.73 x 10^6
- Spleen CD11b + Ly6C+ frequency (spleen cells; 2.5% PFHxS): 0.72 ± 0.11 %
- Spleen CD11b + Ly6C+ number (spleen cells; 2.5% PFHxS): 3.77 ± 0.85 x 10^5
- Spleen CD11b + Ly6C- frequency (spleen cells; 2.5% PFHxS): 2.21 ± 0.13 %
- Spleen CD11b + Ly6C- number (spleen cells; 2.5% PFHxS): 11.20 ± 1.52 x 10^5
- Spleen CD11b+ frequency (spleen cells; 2.5% PFHxS): 3.07 ± 0.21 %
- Spleen CD11b+ number (spleen cells; 2.5% PFHxS): 1.56 ± 0.24 x 10^6
- Spleen CD86 B-cells (spleen cells; 2.5% PFHxS): 280.80 ± 10.49 MFI
- Spleen CD86 DCs (spleen cells; 2.5% PFHxS): 1677.40 ± 60.65 MFI
- Spleen Cellularity (spleen cells; 2.5% PFHxS): 4.99 ± 0.55 x 10^7
- Spleen Dendritic Cells frequency (spleen cells; 2.5% PFHxS): 3.36 ± 0.48%
- Spleen Dendritic Cells number (spleen cells; 2.5% PFHxS): 1.71 ± 0.33 x 10^6
- Spleen MHCII B-cells (spleen cells; 2.5% PFHxS): 1235.60 ± 111.64 MFI
- Spleen MHCII DCs (spleen cells; 2.5% PFHxS): 4003.00 ± 145.61 MFI
- Spleen NK frequency (spleen cells; 2.5% PFHxS): 2.19 ± 0.06 %
- Spleen NK number (spleen cells; 2.5% PFHxS): 10.90 ± 1.04 x 10^5
- Spleen Neutrophils frequency (spleen cells; 2.5% PFHxS): 1.69 ± 0.21%
- Spleen Neutrophils number (spleen cells; 2.5% PFHxS): 8.87 ± 2.15 x 10^5
- Spleen B-cells frequency (spleen cells; 5% PFHxS): 30.06 ± 0.55 %
- Spleen B-cells number (spleen cells; 5% PFHxS): 1.11 ± 0.15 x 10^7
- Spleen CD4+ frequency (spleen cells; 5% PFHxS): 26.90 ± 0.70 %
- Spleen CD4+ number (spleen cells; 5% PFHxS): 0.99 ± 0.12 x 10^7
- Spleen CD8+ frequency (spleen cells; 5% PFHxS): 18.12 ± 0.59 %
- Spleen CD8+ number (spleen cells; 5% PFHxS): 6.58 ± 0.73 x 10^6
- Spleen CD11b + Ly6C+ frequency (spleen cells; 5% PFHxS): 0.68 ± 0.13 %
- Spleen CD11b + Ly6C+ number (spleen cells; 5% PFHxS): 2.52 ± 0.56 x 10^5
- Spleen CD11b + Ly6C- frequency (spleen cells; 5% PFHxS): 1.69 ± 0.13 %
- Spleen CD11b + Ly6C- number (spleen cells; 5% PFHxS): 6.28 ± 0.91 x 10^5
- Spleen CD11b+ frequency (spleen cells; 5% PFHxS): 2.49 ± 0.24 %
- Spleen CD11b+ number (spleen cells; 5% PFHxS): 0.93 ± 0.15 x 10^6
- Spleen CD86 B-cells (spleen cells; 5% PFHxS): 302.60 ± 14.79 MFI
- Spleen CD86 DCs (spleen cells; 5% PFHxS): 1754.60 ± 67.69 MFI
- Spleen Cellularity (spleen cells; 5% PFHxS): 3.68 ± 0.45 x 10^7
- Spleen Dendritic Cells frequency (spleen cells; 5% PFHxS): 3.34 ± 0.31%
- Spleen Dendritic Cells number (spleen cells; 5% PFHxS): 1.26 ± 0.20 x 10^6
- Spleen MHCII B-cells (spleen cells; 5% PFHxS): 1093.20 ± 94.51 MFI
- Spleen MHCII DCs (spleen cells; 5% PFHxS): 3854.60 ± 88.79 MFI
- Spleen NK frequency (spleen cells; 5% PFHxS): 1.71 ± 0.17 %
- Spleen NK number (spleen cells; 5% PFHxS): 6.35 ± 0.96 x 10^5
- Spleen Neutrophils frequency (spleen cells; 5% PFHxS): 2.51 ± 0.34 %
- Spleen Neutrophils number (spleen cells; 5% PFHxS): 9.14 ± 1.54 x 10^5
- Decrease in specific IgM activity against SRBC (PFC/10^6 cells) vs vehicle (IgM response to SRBC; 1.25% PFHxS dermal): 50.7%
- Decrease in total IgM activity against SRBC (PFC/spleen) vs vehicle (IgM response to SRBC; 1.25% PFHxS dermal): 57.9%
- Decrease in specific IgM activity against SRBC (PFC/10^6 cells) vs vehicle (IgM response to SRBC; 2.5% PFHxS dermal): 49.9%
- Decrease in total IgM activity against SRBC (PFC/spleen) vs vehicle (IgM response to SRBC; 2.5% PFHxS dermal): 60.3%
- Serum concentration [1]: 42000 ng/mL
